Screening results (PubChem BioAssay)
Rows were chosen to be rich in hits. Some 1.3% of all compounds tested hit in one or more screens of this group.
GSK3 alpha inh: blocks human GSK-3 alpha kinase | ADP-Glo luminescence, 60 min | AID 2650 | P49840 | inhibition, % at 10 µM | 320,000 compounds, 0.1% hits;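 active = more than half of replicates show inhibition above 20%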;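 also: GST-tagged GSK-3 alpha with peptide substrate and 25 µM ATP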
STK33 kinase inh: blocks human STK33 kinase activity; Q9BYT3; purified STK33, MBP phosphorylation, ADP-Glo luminescence; inhibition, % at 10 µM; 320,000 compounds, 0.073% hits;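 active = inhibition at or above 25%, using the most active replicate where run in duplicate; inactive = inhibition below 25%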
Target sequence (Q9BYT3 whole entry, looked up): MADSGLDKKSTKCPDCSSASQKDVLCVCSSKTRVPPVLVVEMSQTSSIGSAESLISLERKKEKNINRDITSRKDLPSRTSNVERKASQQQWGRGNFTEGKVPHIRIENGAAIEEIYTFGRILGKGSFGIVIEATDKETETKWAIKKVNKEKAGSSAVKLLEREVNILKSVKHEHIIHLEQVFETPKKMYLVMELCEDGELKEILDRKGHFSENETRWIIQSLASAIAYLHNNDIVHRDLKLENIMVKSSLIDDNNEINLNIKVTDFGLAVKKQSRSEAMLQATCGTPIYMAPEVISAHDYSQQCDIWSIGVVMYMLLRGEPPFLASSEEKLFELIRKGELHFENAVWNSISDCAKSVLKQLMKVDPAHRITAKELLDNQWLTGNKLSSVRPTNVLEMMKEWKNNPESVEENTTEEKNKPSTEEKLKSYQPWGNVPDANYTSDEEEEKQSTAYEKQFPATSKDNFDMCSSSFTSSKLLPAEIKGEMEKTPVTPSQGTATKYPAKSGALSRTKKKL
Hep lipid drop: hepatic lipid droplet formation modulation; AML12 mouse hepatocytes, oleate lipid droplets, BODIPY imaging; inhibition, % at 6.5 µM; 240,000 compounds, 0.4% hits; AID 1656;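 active = lipid droplet intensity inhibited by at least 50%, with more than 500 cells counted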
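Assay system: AML12 mouse liver cells | Compound dosing: One dose, 6.5 µM compound | Read-out basis: Droplet intensity reduction, % inhibition | Measured by: Fluorescence imaging, 20x objective, two fields per well | Schedule: Overnight treatment with compound plus oleate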
LANA-H2B inh: blocks KSHV LANA binding to histone H2A/H2B | Q9QR71 | 320,000 compounds, 0.6% hits | inhibition, % (concentration not given with the values) | cell-free LANA-H2A/H2B peptide, fluorescence polarization | AID 2629; in the data active = inhibition mostly above about 10%, no sharp cut-off; inactive = mostly below about 6.7%
TAG inh: triacylglycerol accumulation inhibition | AID 651582 | H9c2 cells, Nile Red lipid (TAG) fluorescence; cells loaded with 200 µM oleic acid | 230,000 compounds, 0.66% hits | inhibition, % at 12.5 µM;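 active = pattern-corrected inhibition of lipid staining of at least 50% with the nuclear-stain viability signal not falling by more than 50%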
GSK3beta inhib: inhibitors of human GSK3beta kinase. P49841. GST-GSK3beta kinase, ADP-Glo luminescence, 60 min; hits give low values. activity score (negative = inhibition), % at 10 µM. 300,000 compounds, 0.038% hits;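 active = more than half of replicate wells score below -50%, meaning over 50% inhibition versus plate controls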
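Assay system: GST-fused GSK3beta enzyme, cell-free / Medium: Tris pH 7.5 buffer with MgCl2, DTT, BSA, heparin / Also added: peptide substrate plus 25 µM ATP (final) / Compound: 10 µM single point / Timing: kinase reaction with compound 60 min at room temperature / Detection: ADP-Glo luminescence / Benchmarks: DMSO neutral wells and GW8510 at 20 µM as positive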
Each line names hits and unclear results; the compound was inactive in the other large screens.

O=c1c2ccccc2sc2ccc(NCCCN3CCOCC3)cc12	STK33 kinase inh 57 (no result: Hep lipid drop)
Cc1cccc(C)c1NC(=O)CN(C)C(=O)c1ccc2c(=O)n3c(nc2c1)CCC3	LANA-H2B inh 15 (no result: Hep lipid drop, GSK3beta inhib)
COc1nc2ccc(C)cc2cc1-c1noc(-c2cccnc2)n1	none
Cc1occc1C(=O)N/N=C/c1ccc(N(C)C)cc1	STK33 kinase inh 29
Cc1cc(C)cc(NS(=O)(=O)c2ccc3c(c2)C(C)(C)C(=O)N3C)c1	LANA-H2B inh 11 (no result: TAG inh)
N#CCSc1nc2c(c(=O)n1Cc1ccco1)C1(CCCC1)Cc1ccccc1-2	none (no result: Hep lipid drop)
O=C(Cc1ccccc1)Nn1c(-c2ccccc2F)nc2ccccc2c1=O	none
CN(C)c1ccc(-c2cc([C@H]3[C@@H]4C=CCC[C@@]4(C)C(=O)N3Cc3ccccc3)ccc2F)cc1	LANA-H2B inh 14 (no result: Hep lipid drop)
Cc1ccc(C(=O)CC2(O)C(=O)Nc3ccccc32)s1 (centres undefined)	none (no result: Hep lipid drop, TAG inh)
CCN(CC)CCn1nc2c3c(cccc3c1=O)-c1ccccc1-2	none
CCc1noc(C)c1C(=O)Nc1cccc(S(=O)(=O)N2CCCCCC2)c1	none (no result: Hep lipid drop)
Cn1c(=O)c(NC2CCCCC2)c2c3c(cccc31)C(=O)c1ccccc1-2	none (no result: GSK3 alpha inh, STK33 kinase inh, LANA-H2B inh, GSK3beta inhib)
O=C(c1cc(Cl)nc2ccccc12)N1CCN(Cc2ccc3c(c2)OCO3)CC1	LANA-H2B inh 20.8 (no result: Hep lipid drop, GSK3beta inhib)
CCNC(=S)Nc1ccc(OCC)cc1	none (no result: TAG inh)
COc1ccc(CCN2C(=NC(=O)CC(C)C)SC3CS(=O)(=O)CC32)cc1OC (centres undefined)	LANA-H2B inh 22.1
O=S(=O)(Nc1ccc(Br)cn1)c1cccs1	none
COc1ccc(N2CCN(CCCNC(=O)CCCn3c(=O)[nH]c4ccsc4c3=O)CC2)cc1	none (no result: Hep lipid drop)
N#C/C(=C(/O)c1ccco1)c1nc2ccccc2[nH]1	STK33 kinase inh 29 (no result: TAG inh)
CC(C)(C)N1CC(c2nc3ccccc3n2Cc2ccccc2)CC1=O (centres undefined)	none (no result: TAG inh)
CCOC(=O)C1=C(C)Nc2ncnn2C1c1cccs1 (centres undefined)	none (no result: GSK3 alpha inh, Hep lipid drop)
Nc1cc(C(=O)O)c(N)c2c1C(=O)c1ccccc1C2=O	GSK3 alpha inh 54.5, STK33 kinase inh 76.8
C[N+]1(C)CCC(=C(c2ccccc2)c2ccccc2)CC1	LANA-H2B inh 15.3 (no result: Hep lipid drop, GSK3beta inhib)
CCN(CC)CCC(=O)N1C/C(=C/c2ccccc2)C(=O)/C(=C\c2ccccc2)C1	TAG inh 50.5 (no result: GSK3 alpha inh, STK33 kinase inh, Hep lipid drop, LANA-H2B inh, GSK3beta inhib)
COc1cccc(OCCOc2c(OC)cccc2OC)c1	LANA-H2B inh 14
Cc1c(N2C(=O)/C(=C3\C(=O)N(CC(=O)O)c4ccccc43)SC2=S)c(=O)n(-c2ccccc2)n1C	LANA-H2B inh 22.4
COc1ccccc1Nc1nc(NCCCN(C)C)nc(N)c1[N+](=O)[O-]	GSK3 alpha inh 95, GSK3beta inhib -83
CC1(C)Cc2ccccc2C(=NCCCC(=O)O)N1	none (no result: TAG inh)
O=C(Cc1ccccc1)NCCCNC(=O)Cc1ccccc1	none (no result: GSK3 alpha inh, STK33 kinase inh, Hep lipid drop, LANA-H2B inh, GSK3beta inhib)
CS(=O)(=O)C1=NSC2=NC(=O)/C(=C\c3cccn3-c3ccc(Cl)cc3)C(=N)N21	LANA-H2B inh 48 (no result: TAG inh)
O=C(Cn1cnc2scc(-c3ccc(F)cc3)c2c1=O)N1CCOCC1	none
O=C1c2ccccc2-c2onc3ccc(NCc4ccco4)c1c23	LANA-H2B inh 111 (no result: Hep lipid drop)
Cc1cccc(N(Cc2ccccc2)C(=O)CCl)c1	TAG inh 68 (no result: GSK3 alpha inh, STK33 kinase inh, LANA-H2B inh)
CCN(CC)c1ccc(C2=NNC(=O)CC2C)cc1[N+](=O)[O-] (centres undefined)	LANA-H2B inh 20 (no result: TAG inh)
CC(C)(C)C(=O)NC(n1cnc2c(N3CCOCC3)ncnc21)C(Cl)(Cl)Cl (centres undefined)	none
Cc1ccc(S(=O)(=O)Cc2ccc([N+](=O)[O-])cc2)cc1	LANA-H2B inh 16 (no result: TAG inh)
CCCN(CCC)C(=O)C1CC(=O)OC12CCCCC2 (centres undefined)	LANA-H2B inh 13 (no result: TAG inh)
CCCn1c(=N)c(C#N)cc2c(=O)n3cccc(C)c3nc21	none (no result: TAG inh)
CCCn1c(=N)c(C(=O)NC2CCCC2)cc2c(=O)n3cccc(C)c3nc21	none
CCOC(=O)c1cc(OC(=O)c2ccccc2Br)n(-c2ccccc2)n1	LANA-H2B inh 17 (no result: TAG inh)
COc1ccc(NC(=O)CSc2nnnn2C2CCCC2)cc1S(=O)(=O)N1CCOCC1	none (no result: GSK3 alpha inh, STK33 kinase inh, Hep lipid drop, LANA-H2B inh, GSK3beta inhib)
CC(=O)NC(CC(C)C)C(=O)O (centres undefined)	none (no result: GSK3 alpha inh, STK33 kinase inh, Hep lipid drop, LANA-H2B inh, GSK3beta inhib)
O=C(NCc1cccs1)C1CCCN(C(=O)Nc2ccc(F)cc2)C1 (centres undefined)	none (no result: TAG inh)
C[C@]12CCC3c4ccc(O)cc4CCC3C1CC/C2=N\N (some centres undefined)	none (no result: Hep lipid drop)
COC(=O)C1=C(C)N(Cc2ccccc2)C(=NCc2ccccc2)N[C@H]1c1cccc(F)c1	TAG inh 92
COc1ccc(C(=O)N2CCN(Cc3ccc4c(c3)OCO4)CC2)cc1OC	none (no result: TAG inh)
CCCCCOc1ccc(Br)cc1/C(C)=N/NC1=NCCN1	Hep lipid drop inconclusive, TAG inh 69
S=c1[nH]cc2cnccn12	none (no result: GSK3 alpha inh, STK33 kinase inh, Hep lipid drop, LANA-H2B inh, GSK3beta inhib)
CC(NC1CCCCC1)C(=O)NN=C(c1ccccc1)c1ccccc1 (centres undefined)	LANA-H2B inh 129.5
COc1cc(C(=O)NC2CCN(C)CC2)ccc1Nc1ncc2c(n1)N(C1CCCCC1)CCC(=O)N2C	TAG inh 96.0 (no result: GSK3 alpha inh, STK33 kinase inh, Hep lipid drop, LANA-H2B inh, GSK3beta inhib)
CC(=O)Nc1ccc(C(=O)OCCc2ccccc2)cc1	LANA-H2B inh 15 (no result: TAG inh, GSK3beta inhib)
O=C(CSc1nnc(-c2n[nH]c3ccccc23)n1-c1ccccc1)Nc1ccccc1Cl	none
O=c1[nH]c(Cc2ccccc2)nc2c1oc1ccccc12	LANA-H2B inh 8.2 (no result: TAG inh)
CO/N=C/C(=N\Nc1ccc(OC)cc1)C(=O)c1ccc(F)cc1	none (no result: Hep lipid drop)
CC1CC(=O)NN=C1c1ccc(N(C)C)c([N+](=O)[O-])c1 (centres undefined)	none (no result: TAG inh)
COc1ccc(CC(=O)N(Cc2ccccc2)c2ccccc2)cc1S(=O)(=O)N1CCOCC1	LANA-H2B inh 16
CC(C)(C)c1ccc(Cn2c(=O)cnc3ccccc32)cc1	LANA-H2B inh 17 (no result: TAG inh)
O=C(CCl)Nc1ccc(N=Nc2ccccc2)cc1	none (no result: GSK3 alpha inh, STK33 kinase inh, LANA-H2B inh, TAG inh)
COc1ccc2cc1Oc1ccc(cc1)CC1c3c(cc(OC)c4c3Oc3cc5c(cc3O4)CCNC5C2)CCN1C (centres undefined)	none (no result: TAG inh)
O=C(NCC1CCCO1)C(c1cccnc1)N(C(=O)Cc1cccs1)c1cccnc1 (centres undefined)	none (no result: Hep lipid drop, TAG inh)
Cn1cccc1C(=O)NCCc1ccc(Cl)cc1	none
O=C(CN1C(=O)C2CC=CCC2C1=O)NCc1ccc2c(c1)OCO2 (centres undefined)	none (no result: Hep lipid drop)
O=C(Cc1ccccc1)NC(=S)Nc1ccc2oc(-c3ccccc3F)nc2c1	none (no result: Hep lipid drop)
Cn1nnnc1SCC(=O)NC(C)(C)C	none (no result: Hep lipid drop)
CCN1C(=O)CC(C(C)C)N(C2CCCC2)c2nc(Nc3ccc(C(=O)NC4CCN(C)CC4)cc3OC)ncc21 (centres undefined)	none (no result: GSK3 alpha inh, STK33 kinase inh, Hep lipid drop, LANA-H2B inh, GSK3beta inhib)
Cc1cc(C)c2c(n1)nn1c(N3CCN(Cc4ccccc4)CC3)cc(C)nc21	none (no result: GSK3 alpha inh, STK33 kinase inh, Hep lipid drop, LANA-H2B inh, GSK3beta inhib)
Fc1ccc(COc2ccc(C(=S)N3CCCC3)cc2)cc1	LANA-H2B inh 22.2
COc1ccccc1CNC(=O)c1ccc2nc3[nH]c4ccccc4c3nc2c1	Hep lipid drop 73 (no result: TAG inh)
